According to PMC11734723 (Science Advances, 2025):

Assays:
STIM1/Orai1 = STIM1/Orai1 (Homo sapiens, UniProt Q13586); experiment: Store-operated Ca2+ entry; type: cell-based; settings: Tg 2 μM, 1 mM Ca2+, ELP-004 0 to 1 mM
Method in brief: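 STIM1–YFP was electroporated into HEK293 cells, which were selected with puromycin (5 µg/ml) and cloned for highest YFP. Orai1–CFP was then added, followed by G418 selection and cloning for highest YFP/CFP and screening for SOCE. Fura2-loaded cells (2 µM, 30 min, RT) were held 10 min in Ca²⁺-free pH 7.2 buffer with thapsigargin (2 µM) and test compound. After baseline, 1 mM Ca²⁺ was added; the read-out was the 340/380 ratio.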

endogenous SOCE = experiment: Endogenous SOCE; type: cell-based; settings: read-out: IC50 of endogenous SOCE
Method in brief: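 Store-operated entry by Fura2 imaging. Cells were loaded with Fura2-AM (2 µM, 30 min, RT) and de-esterified 30 min. They were then exposed 10 min to thapsigargin (2 µM) plus varying test compound concentrations in nominally Ca²⁺-free Hepes buffer (pH 7.2). After a stable baseline, 1 mM Ca²⁺ was added and entry was followed as the 340/380 nm ratio.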

[1] = tested on: Cch-induced ER Ca2+ release; experiment: Carbachol-induced ER Ca2+ release in TRPC-overexpressing HEK293 cells; type: cell-based; settings: ELP-004 1 nM to 100 μM
mouse TRPC4β = target: T1, mouse TRPC4β (Mus musculus, UniProt Q9QUQ5); experiment: Whole-cell patch clamp of Englerin A-induced TRPC4 currents in HEK293 cells; type: cell-based; settings: for decrease of EA-induced TRPC4 current 45 s after the peak: EA 30 nM
T1 sequence (Q9QUQ5 1-890 isoform Q9QUQ5-2): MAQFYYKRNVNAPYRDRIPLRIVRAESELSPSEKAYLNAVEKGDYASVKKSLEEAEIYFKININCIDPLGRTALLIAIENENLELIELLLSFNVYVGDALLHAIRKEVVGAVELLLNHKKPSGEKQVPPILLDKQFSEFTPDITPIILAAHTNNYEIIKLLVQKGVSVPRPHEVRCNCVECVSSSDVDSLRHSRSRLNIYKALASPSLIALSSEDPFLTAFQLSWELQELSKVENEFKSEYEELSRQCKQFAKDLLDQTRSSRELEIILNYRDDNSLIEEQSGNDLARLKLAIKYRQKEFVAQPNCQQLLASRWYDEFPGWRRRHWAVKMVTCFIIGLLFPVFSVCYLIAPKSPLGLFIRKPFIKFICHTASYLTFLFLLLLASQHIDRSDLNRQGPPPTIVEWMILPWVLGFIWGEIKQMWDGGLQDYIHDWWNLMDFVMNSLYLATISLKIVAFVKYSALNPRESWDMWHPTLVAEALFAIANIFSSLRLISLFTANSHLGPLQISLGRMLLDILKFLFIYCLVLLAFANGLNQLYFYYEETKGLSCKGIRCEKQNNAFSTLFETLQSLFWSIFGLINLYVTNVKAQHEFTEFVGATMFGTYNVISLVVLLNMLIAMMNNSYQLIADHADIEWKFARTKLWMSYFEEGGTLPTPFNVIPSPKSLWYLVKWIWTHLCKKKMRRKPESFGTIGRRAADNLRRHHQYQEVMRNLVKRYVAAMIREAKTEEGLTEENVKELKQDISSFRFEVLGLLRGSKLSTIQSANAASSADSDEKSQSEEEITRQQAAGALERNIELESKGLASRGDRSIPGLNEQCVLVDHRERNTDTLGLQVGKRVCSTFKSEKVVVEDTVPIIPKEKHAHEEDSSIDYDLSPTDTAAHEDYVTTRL
Method in brief: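 Whole-cell recordings were made from HEK293 cells transiently expressing mouse TRPC4β, using ramps from −100 to +100 mV (200 ms, every 5 s; holding 0 mV). Pipette: CsCl with BAPTA (free Ca²⁺ 400 nM), pH 7.2; bath pH 7.4. After ~30 s in nominally Ca²⁺-free bath, Englerin A (30 nM) was applied. About 10 s after peak, Englerin A plus test compound (10, 30, 100 or 1000 nM) was perfused for ~90–100 s. Currents were read at ±100 mV.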

murine BMSMCs [2] = experiment: Basal intracellular Ca2+ during osteoclastogenesis of murine BMSMCs; type: cell-based, mouse; settings: ELP-004 100 nM
Method in brief: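 C57Bl/6 bone marrow/spleen myeloid cells were grown in αMEM, 10% FBS, and mCSF (50 ng/ml). RANKL (1 or 100 ng/ml) was added at 24 h. After 2–3 days, TNFα (2 ng/ml), LTB4 (50 nM) and test compound (100 nM) were added as indicated, with media refreshed every 3–5 days. On days 1, 7, 14 and 21, cells were Fura2-loaded (2 µM, 30 min, RT; 30 min de-esterification) in pH 7.2 buffer. Basal Ca²⁺ was read as the 340/380 ratio.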

[3] = tested on: NFATc1 nuclear translocation; experiment: NFATc1 nuclear translocation; type: cell-based, mouse; settings: ELP-004 100 nM
Method in brief: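 Murine BMSMC cultures were sampled at 24 h and on days 7, 14 and 21. Cells were fixed in 3.7% PFA (10 min, RT), antigen-retrieved in tris/urea (pH 9.5, 95°C, 10 min), permeabilised in 0.2% Tween 20 and blocked in 1% BSA plus glycine. Anti-NFATc1 (clone 7A6, 200 ng/ml) was applied overnight at 4°C, then Alexa Fluor 488 secondary (2 µg/ml, 1 h) with 7-AAD counterstain. Nuclear colocalisation was assessed by confocal microscopy.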

murine BMSMCs [4] = experiment: qPCR of osteoclast markers in murine BMSMC-derived osteoclasts; type: cell-based, mouse
Method in brief: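 Murine osteoclasts were cultured in mCSF (50 ng/ml) with RANKL (1 or 100 ng/ml) and, where indicated, LTB4 (50 nM) or TNFα (2 ng/ml) and test compound (100 nM), for up to 14 days. Cells were pelleted and RNA was extracted. Then 250 ng RNA was DNase-treated (ezDNase) and reverse-transcribed with Superscript IV for qPCR.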

Sequence of STIM1/Orai1 (Q13586 23-685, species assumed): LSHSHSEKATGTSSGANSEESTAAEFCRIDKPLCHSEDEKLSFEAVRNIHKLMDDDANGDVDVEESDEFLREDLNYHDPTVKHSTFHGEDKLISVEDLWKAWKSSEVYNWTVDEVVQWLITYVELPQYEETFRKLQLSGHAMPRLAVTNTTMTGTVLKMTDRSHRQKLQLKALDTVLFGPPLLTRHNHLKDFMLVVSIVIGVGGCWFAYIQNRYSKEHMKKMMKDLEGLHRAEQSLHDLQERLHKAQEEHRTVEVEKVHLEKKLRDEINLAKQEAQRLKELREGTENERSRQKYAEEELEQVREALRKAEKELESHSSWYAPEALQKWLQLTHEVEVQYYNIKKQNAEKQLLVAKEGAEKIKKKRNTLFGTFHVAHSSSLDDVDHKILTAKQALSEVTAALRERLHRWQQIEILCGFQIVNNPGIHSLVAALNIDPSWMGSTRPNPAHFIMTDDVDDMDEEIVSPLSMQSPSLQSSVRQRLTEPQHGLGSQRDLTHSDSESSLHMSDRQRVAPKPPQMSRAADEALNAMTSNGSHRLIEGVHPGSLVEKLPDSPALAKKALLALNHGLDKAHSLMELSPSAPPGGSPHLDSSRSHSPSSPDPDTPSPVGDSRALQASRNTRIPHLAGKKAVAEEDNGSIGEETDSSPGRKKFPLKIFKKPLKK

- effect on STIM1/Orai1-mediated Ca2+ entry (STIM1/Orai1): largely unaffected
- IC50 (endogenous SOCE): 100 µM
- decrease of EA-induced TRPC4 current 45 s after the peak (mouse TRPC4β; 10 nM ELP-004, +100 mV): 37%
- decrease of EA-induced TRPC4 current 45 s after the peak (mouse TRPC4β; 10 nM ELP-004, −100 mV): 58%
- inhibition of EA-induced TRPC4 currents (mouse TRPC4β; 1 μM ELP-004): lost its inhibitory action
- inhibition of EA-induced TRPC4 currents at higher concentrations (mouse TRPC4β; 30 and 100 nM ELP-004 versus 10 nM): did not show stronger inhibitory effects
Compound: CCC(=O)N(C)c1ccc(Cl)c(Cl)c1 [ELP-004]
- effect on Cch-induced ER Ca2+ release [1]: no effect
- effect on Ca2+ elevation (murine BMSMCs [2]; LTB4 (50 nM)/RANKL (1 ng/ml)): significantly attenuated
- effect on basal Ca2+ levels (murine BMSMCs [2]; RANKL-induced (100 ng/ml), days 1-21): no significant effect
- effect on Ca2+ elevation (murine BMSMCs [2]; TNFα (2 ng/ml)/RANKL (1 ng/ml)): significantly attenuated
- changes in NFAT localization ([3]; BMSMC-derived macrophages (mCSF only)): No significant changes
- effect on NFAT nuclear localization ([3]; LTB4/RANKL): blocked
- effect on NFAT translocation ([3]; RANKL-induced (100 ng/ml)): no effect
- effect on NFAT nuclear localization ([3]; TNFα/RANKL): blocked
- changes in NFAT localization ([3]; low RANKL alone (1 ng/ml)): No significant changes
- changes in LTB4-induced expression of other osteoclast markers (murine BMSMCs [4]; LTB4/RANKL, ELP-004 100 nM): no significant changes
- effect on LTB4-induced increase in DC-STAMP expression (murine BMSMCs [4]; LTB4/RANKL, ELP-004 100 nM): no effect
- effect on LTB4-induced increase in OC-STAMP expression (murine BMSMCs [4]; LTB4/RANKL, ELP-004 100 nM): no effect
- changes in OC-STAMP mRNA expression (murine BMSMCs [4]; RANKL (100 ng/ml), ELP-004 100 nM): no significant changes
- effect on DC-STAMP mRNA expression (murine BMSMCs [4]; RANKL (100 ng/ml), day 14, ELP-004 100 nM): Significant inhibition
- effect on MMP9 expression (murine BMSMCs [4]; RANKL, day 14, ELP-004 100 nM): inhibited
- effect on DC-STAMP expression (murine BMSMCs [4]; TNFα/RANKL, ELP-004 100 nM): abrogated
- effect on MMP9 expression (murine BMSMCs [4]; TNFα/RANKL, ELP-004 100 nM): suppressed
- effect on OC-STAMP expression (murine BMSMCs [4]; TNFα/RANKL, ELP-004 100 nM): abrogated
- effect on other osteoclast markers (murine BMSMCs [4]; TNFα/RANKL, ELP-004 100 nM): no other osteoclast markers
